Test results reported in ChEMBL document CHEMBL1156735, “Might adrenergic alpha2C-agonists/alpha2A-antagonists become novel therapeutic tools for pain treatment with morphine?” (J Med Chem, 2009).

Key:
[1] = biological target: T1, Alpha-2B adrenergic receptor (Homo sapiens) (UniProt P18089); experiment: Intrinsic activity at human alpha2B adrenoceptor expressed in CHO cells assessed as extracellular acidification by cytosensor microphysiometry relative to noradrenaline; format: cell-based
T1 sequence (whole entry): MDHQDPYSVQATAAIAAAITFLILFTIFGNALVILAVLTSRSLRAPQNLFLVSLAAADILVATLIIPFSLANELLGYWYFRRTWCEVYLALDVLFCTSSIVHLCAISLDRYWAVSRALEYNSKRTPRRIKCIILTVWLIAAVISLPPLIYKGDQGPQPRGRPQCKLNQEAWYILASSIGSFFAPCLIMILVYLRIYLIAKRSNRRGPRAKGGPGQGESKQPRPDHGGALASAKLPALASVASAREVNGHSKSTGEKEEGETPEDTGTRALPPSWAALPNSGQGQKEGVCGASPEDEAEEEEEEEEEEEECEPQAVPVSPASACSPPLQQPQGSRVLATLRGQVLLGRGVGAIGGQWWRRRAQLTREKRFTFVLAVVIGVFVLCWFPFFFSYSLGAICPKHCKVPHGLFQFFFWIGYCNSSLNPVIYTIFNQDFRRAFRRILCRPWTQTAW
Method in brief: (§1)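 Cytosensor microphysiometry on the same CHO cell lines expressing individual human α2-AR subtypes. pEC50, pKb and intrinsic activity were derived, with ia expressed as a fraction of full agonist (-)-noradrenaline (taken as 1). ia <0.3 was scored not active. Values are mean ± SEM of three to six separate experiments.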

[2] = biological target: T2, Alpha-2C adrenergic receptor (Homo sapiens) (UniProt P18825); experiment: Intrinsic activity at human Alpha-2C adrenoceptor expressed in CHO cells assessed as extracellular acidification by cytosensor microphysiometry relative to noradrenaline; format: cell-based; method in brief: as §1
T2 sequence (whole entry): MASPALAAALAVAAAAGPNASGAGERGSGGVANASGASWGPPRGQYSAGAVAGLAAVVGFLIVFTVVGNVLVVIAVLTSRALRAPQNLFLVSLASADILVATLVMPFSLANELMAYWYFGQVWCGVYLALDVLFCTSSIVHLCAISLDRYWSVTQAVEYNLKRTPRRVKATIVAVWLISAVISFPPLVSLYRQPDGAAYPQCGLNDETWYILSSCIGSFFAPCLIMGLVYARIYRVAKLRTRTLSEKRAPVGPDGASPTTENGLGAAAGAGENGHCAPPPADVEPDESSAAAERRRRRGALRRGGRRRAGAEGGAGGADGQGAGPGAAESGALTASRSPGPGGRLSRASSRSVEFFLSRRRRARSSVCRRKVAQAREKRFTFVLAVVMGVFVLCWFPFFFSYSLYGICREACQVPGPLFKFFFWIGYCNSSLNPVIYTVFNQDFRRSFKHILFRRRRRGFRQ

[3] = biological target: T3, Alpha-2A adrenergic receptor (Homo sapiens, UniProt P08913); experiment: Displacement of [3H]RX821002 from human alpha2A adrenoceptor expressed in CHO cell membrane after 30 mins by liquid scintillation counting; format: cell membranes
T3 sequence (P08913 whole entry): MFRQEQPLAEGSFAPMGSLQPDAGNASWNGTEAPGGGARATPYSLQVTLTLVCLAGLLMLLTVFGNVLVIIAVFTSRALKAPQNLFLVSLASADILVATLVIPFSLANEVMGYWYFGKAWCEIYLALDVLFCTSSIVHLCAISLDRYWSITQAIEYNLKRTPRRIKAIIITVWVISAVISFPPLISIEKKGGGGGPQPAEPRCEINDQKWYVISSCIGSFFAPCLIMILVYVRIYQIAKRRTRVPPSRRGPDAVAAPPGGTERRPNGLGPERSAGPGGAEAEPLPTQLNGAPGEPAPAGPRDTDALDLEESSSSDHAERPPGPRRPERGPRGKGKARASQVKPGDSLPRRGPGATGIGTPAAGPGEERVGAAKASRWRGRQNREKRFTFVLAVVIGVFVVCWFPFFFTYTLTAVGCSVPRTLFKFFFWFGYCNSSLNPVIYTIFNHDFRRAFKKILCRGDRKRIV
Method in brief: (§2)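 Competition binding against [3H]RX 821002 on membrane preparations from CHO cells, each line expressing one human α2-AR subtype (α2A, α2B or α2C); affinities reported as pKi.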

[4] = biological target: T4, Alpha-2A adrenergic receptor (Homo sapiens) (UniProt P08913); experiment: Antagonist activity at human alpha2A adrenoceptor expressed in CHO cells assessed as extracellular acidification by cytosensor microphysiometry; format: functional, cell-based; method in brief: as §1
T4 sequence (whole entry): T3 sequence (P08913 whole entry)

[5] = biological target: T5, Alpha-2B adrenergic receptor (Homo sapiens, UniProt P18089); experiment: Agonist activity at human alpha2B adrenoceptor expressed in CHO cells assessed as extracellular acidification by cytosensor microphysiometry; format: functional, cell-based; method in brief: as §1
T5 sequence (P18089 whole entry): T1 sequence (whole entry)

[6] = biological target: T6, Alpha-2C adrenergic receptor (Homo sapiens, UniProt P18825); experiment: Agonist activity at human Alpha-2C adrenoceptor expressed in CHO cells assessed as extracellular acidification by cytosensor microphysiometry; format: functional, cell-based; method in brief: as §1
T6 sequence (P18825 whole entry): T2 sequence (whole entry)

[7] = biological target: T5, Alpha-2B adrenergic receptor; experiment: Displacement of [3H]RX821002 from human alpha2B adrenoceptor expressed in CHO cell membrane after 30 mins by liquid scintillation counting; format: cell membranes; method in brief: as §2
[8] = biological target: T6, Alpha-2C adrenergic receptor; experiment: Displacement of [3H]RX821002 from human Alpha-2C adrenoceptor expressed in CHO cell membrane after 30 mins by liquid scintillation counting; format: cell membranes; method in brief: as §2

Row | SMILES | Intrinsic activity [1] | Intrinsic activity [2] | Ki [3] | pKb [4] | EC50 [5] | EC50 [6] | Ki [7] | Ki [8]
1 | NC[C@H](O)c1ccc(O)c(O)c1 | 1 | 1 |  |  |  |  |  | 
2 | c1ccc(C2CC2)c(OCC2=NCCN2)c1 [CIRAZOLINE] | 1 | 0.8 | 0.0589 µM | 6.4 | 1 µM | 0.398 µM | 0.525 µM | 0.55 µM
